Data on 27 compounds can be found in ChEMBL document CHEMBL4145468, “Synthesis and biological evaluation of new steroidal pyridines as potential anti-prostate cancer agents” (Eur J Med Chem, 2018).

pIC50: −log10 of the molar value. Where only a bound is given, the exact number is not on record here.

In experiment [1] the test system is GES1. In words: Antiproliferative activity against human GES-1 cells after 72 hrs by MTT assay. The experiment is classed as cell-based. Particulars: GES1, 72 h. The essentials:
(§1)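 Exponentially growing cells, 4×10^3/well, attached 24 h, then medium replaced with fresh medium holding graded compound concentrations for 72 h. MTT (5 mg/mL stock) added for 4 h, formazan dissolved in DMSO, absorbance at 570 nm; IC50 calculated from dose-response data.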

Experiment [2] concerns MGC-803. The experiment in a line: Antiproliferative activity against human MGC803 cells after 72 hrs by MTT assay. The experiment is classed as functional, cell-based. Particulars: MGC-803, 72 h. The method, boiled down:
as §1

The subject of experiment [3] is PC-3. In words: Antiproliferative activity against human PC3 cells after 72 hrs by MTT assay. In kind it is functional, cell-based. Particulars: PC-3, 72 h. The essentials: as §1
A general note: Tetrazolium assays rely on reduction of a dye to a coloured formazan, in cell work by metabolically active cells.

In experiment [4] the test system is ECa-109 cell line. The experiment in a line: Antiproliferative activity against human EC109 cells after 72 hrs by MTT assay. In kind it is functional, cell-based. Particulars: ECa-109, 72 h. The essentials:
as §1

For experiment [5], the system named is LNCaP. In words: Antiproliferative activity against human LNCAP cells after 72 hrs by MTT assay. In kind it is functional, cell-based. The method, boiled down: as §1

Turning to `CCOc1nc([C@H]2CC[C@H]3[C@@H]4CC=C5C[C@@H](O)CC[C@]5(C)[C@H]4CC[C@]23C)cc(-c2cccc(Br)c2)c1C#N`, the pIC50 in experiment [1] was 4.66; in experiment [2], 4.55; in experiment [3], 5.03; in experiment [4] it was less than 4.49.

Consider `CCOc1cc(-c2ccccc2)cc([C@H]2CC[C@H]3[C@@H]4CC=C5C[C@@H](O)CC[C@]5(C)[C@H]4CC[C@]23C)n1`, for which the pIC50 in experiment [1] is less than 4.49; in experiment [2] it was less than 4.49; in experiment [3], 4.51; in experiment [4], less than 4.49.

Consider `CCOc1cc(-c2ccc(Cl)cc2)cc([C@H]2CC[C@H]3[C@@H]4CC=C5C[C@@H](O)CC[C@]5(C)[C@H]4CC[C@]23C)n1`, for which the pIC50 is less than 4.49 in experiment [1], 4.72 in experiment [2], less than 4.49 in experiment [3] and less than 4.49 in experiment [4].

Regarding `CCOc1cc(-c2ccco2)cc([C@H]2CC[C@H]3[C@@H]4CC=C5C[C@@H](O)CC[C@]5(C)[C@H]4CC[C@]23C)n1`, the pIC50 in experiment [1] was less than 4.49; in experiment [2] it was 4.58; in experiment [3] it was 4.97; in experiment [4], 4.58.

In the case of `CCOc1nc([C@H]2CC[C@H]3[C@@H]4CC=C5C[C@@H](O)CC[C@]5(C)[C@H]4CC[C@]23C)cc(-c2ccccc2)c1C#N`, the pIC50 in experiment [1] is 5.11; in experiment [2] it was 4.80; in experiment [3], 5.36; in experiment [4], 4.88.

Regarding `CCOc1cc(-c2ccc(Br)cc2)cc([C@H]2CC[C@H]3[C@@H]4CC=C5C[C@@H](O)CC[C@]5(C)[C@H]4CC[C@]23C)n1`, the pIC50 in experiment [1], in experiment [2], in experiment [3] and in experiment [4] was less than 4.49 in each case.

Regarding `CCOc1cc(-c2ccc(S(C)(=O)=O)cc2)cc([C@H]2CC[C@H]3[C@@H]4CC=C5C[C@@H](O)CC[C@]5(C)[C@H]4CC[C@]23C)n1`, the negative logarithm of the IC50 (pIC50) in experiment [1] was less than 4.49; in experiment [2], less than 4.49; in experiment [3], less than 4.49; in experiment [4] it was 4.50.

Turning to `CCOc1cc(-c2cccnc2)cc([C@H]2CC[C@H]3[C@@H]4CC=C5C[C@@H](OC(C)=O)CC[C@]5(C)[C@H]4CC[C@]23C)n1`, the negative-log IC50 (pIC50) was less than 4.49 in experiment [1]; 4.55 in experiment [5]; less than 4.49 in experiment [2]; 5.16 in experiment [3]; less than 4.49 in experiment [4].

Regarding `CCOc1nc([C@H]2CC[C@H]3[C@@H]4CC=C5C[C@@H](O)CC[C@]5(C)[C@H]4CC[C@]23C)cc(-c2ccc(S(C)(=O)=O)cc2)c1C#N`, the pIC50 in experiment [1], in experiment [2], in experiment [3] and in experiment [4] was less than 4.49 each time.

As for `C[C@]12CC[C@H](O)CC1=CC[C@@H]1[C@@H]2CC[C@]2(C)C(c3cccnc3)=CC[C@@H]12` [ABIRATERONE], the pIC50 in experiment [1] was 4.88; in experiment [5], 5.48; in experiment [2] it was 5.11; in experiment [3] it was 5.23; in experiment [4], less than 4.49.

On to `CCOc1cc(-c2cc(F)cc(F)c2)cc([C@H]2CC[C@H]3[C@@H]4CC=C5C[C@@H](O)CC[C@]5(C)[C@H]4CC[C@]23C)n1`, for which the pIC50 was less than 4.49 in experiment [1], less than 4.49 in experiment [2], 4.78 in experiment [3] and less than 4.49 in experiment [4].

For the compound `CCOc1cc(-c2ccc(C#N)cc2)cc([C@H]2CC[C@H]3[C@@H]4CC=C5C[C@@H](O)CC[C@]5(C)[C@H]4CC[C@]23C)n1`, the pIC50 is less than 4.49 in experiment [1], 4.63 in experiment [2], 4.61 in experiment [3] and less than 4.49 in experiment [4].

Take `CCOc1nc([C@H]2CC[C@H]3[C@@H]4CC=C5C[C@@H](O)CC[C@]5(C)[C@H]4CC[C@]23C)cc(-c2ccc(F)cc2)c1C#N`: the pIC50 in experiment [1], in experiment [2], in experiment [3] and in experiment [4] was less than 4.49 throughout.

Turning to `CCOc1nc([C@H]2CC[C@H]3[C@@H]4CC=C5C[C@@H](O)CC[C@]5(C)[C@H]4CC[C@]23C)cc(-c2cccs2)c1C#N`, the pIC50 in experiment [1] was less than 4.49; in experiment [2], 4.63; in experiment [3], 5.16; in experiment [4], 5.01.

In the case of `CCOc1cc(-c2ccncc2)cc([C@H]2CC[C@H]3[C@@H]4CC=C5C[C@@H](O)CC[C@]5(C)[C@H]4CC[C@]23C)n1`, the negative-log IC50 (pIC50) was 4.80 in experiment [1], 5.35 in experiment [2], 5.20 in experiment [3] and 4.78 in experiment [4].

For the compound `CCOc1nc([C@H]2CC[C@H]3[C@@H]4CC=C5C[C@@H](O)CC[C@]5(C)[C@H]4CC[C@]23C)cc(-c2cccc([N+](=O)[O-])c2)c1C#N`, the pIC50 in experiment [1] is less than 4.49; in experiment [2], 4.88; in experiment [3] it was 5.11; in experiment [4] it was 4.56.

Regarding `CCOc1cc(-c2cccc(Br)c2)cc([C@H]2CC[C@H]3[C@@H]4CC=C5C[C@@H](O)CC[C@]5(C)[C@H]4CC[C@]23C)n1`, the pIC50 in experiment [1] is less than 4.49; in experiment [2], less than 4.49; in experiment [3], 4.66; in experiment [4] it was less than 4.49.

`CCOc1cc(-c2ccc(F)cc2)cc([C@H]2CC[C@H]3[C@@H]4CC=C5C[C@@H](O)CC[C@]5(C)[C@H]4CC[C@]23C)n1`: the pIC50 in experiment [1], in experiment [2], in experiment [3] and in experiment [4] was less than 4.49 throughout.

As for `CCOc1nc([C@H]2CC[C@H]3[C@@H]4CC=C5C[C@@H](O)CC[C@]5(C)[C@H]4CC[C@]23C)cc(-c2cc(F)cc(F)c2)c1C#N`, the pIC50 in experiment [1] is less than 4.49; in experiment [2], 4.91; in experiment [3], 5.16; in experiment [4] it was 4.70.

On to `CCOc1cc(-c2ccc(C)cc2)cc([C@H]2CC[C@H]3[C@@H]4CC=C5C[C@@H](O)CC[C@]5(C)[C@H]4CC[C@]23C)n1`, for which the pIC50 in experiment [1], in experiment [2], in experiment [3] and in experiment [4] was less than 4.49 each time.

In the case of `CCOc1cc(-c2cccs2)cc([C@H]2CC[C@H]3[C@@H]4CC=C5C[C@@H](O)CC[C@]5(C)[C@H]4CC[C@]23C)n1`, the pIC50 in experiment [1] was less than 4.49; in experiment [2], less than 4.49; in experiment [3], 4.82; in experiment [4], 4.76.

For the compound `CCOc1nc([C@H]2CC[C@H]3[C@@H]4CC=C5C[C@@H](O)CC[C@]5(C)[C@H]4CC[C@]23C)cc(-c2ccc(Cl)cc2)c1C#N`, the pIC50 in experiment [1] is less than 4.49; in experiment [2], less than 4.49; in experiment [3], 4.98; in experiment [4] it was less than 4.49.

`CCOc1nc([C@H]2CC[C@H]3[C@@H]4CC=C5C[C@@H](O)CC[C@]5(C)[C@H]4CC[C@]23C)cc(-c2ccsc2)c1C#N`: the pIC50 in experiment [1] was 4.52; in experiment [2], 4.65; in experiment [3], 4.91; in experiment [4], 4.98.

For the compound `CCOc1nc([C@H]2CC[C@H]3[C@@H]4CC=C5C[C@@H](O)CC[C@]5(C)[C@H]4CC[C@]23C)cc(-c2cccnc2)c1C#N`, the pIC50 in experiment [1] was less than 4.49; in experiment [5] it was 5.29; in experiment [2], 4.83; in experiment [3], 5.23; in experiment [4], 5.55.

`CCOc1cc(-c2ncccc2Br)cc([C@H]2CC[C@H]3[C@@H]4CC=C5C[C@@H](O)CC[C@]5(C)[C@H]4CC[C@]23C)n1`: the pIC50 in experiment [1] is less than 4.49; in experiment [2], 4.59; in experiment [3] it was 4.87; in experiment [4] it was less than 4.49.

With `CCOc1nc([C@H]2CC[C@H]3[C@@H]4CC=C5C[C@@H](O)CC[C@]5(C)[C@H]4CC[C@]23C)cc(-c2ccc(C)cc2)c1C#N`, the pIC50 in experiment [1], in experiment [2], in experiment [3] and in experiment [4] was less than 4.49 in each case.

Regarding `CCOc1nc([C@H]2CC[C@H]3[C@@H]4CC=C5C[C@@H](O)CC[C@]5(C)[C@H]4CC[C@]23C)cc(-c2ccc(Br)cc2)c1C#N`, the pIC50 in experiment [1] is less than 4.49; in experiment [2] it was less than 4.49; in experiment [3] it was 4.86; in experiment [4], less than 4.49.

As usually defined, the pIC50 is the IC50 on a negative log10 scale, so that one unit is a factor of ten. Higher therefore signals a low IC50.
